Laboratory results from ChEMBL document CHEMBL2157903, “2-Arylbenzofuran-based molecules as multipotent Alzheimer's disease modifying agents” (Eur J Med Chem, 2012).
Activity calls are given as the source filed them. No cut-off for these calls is given here.

Columns and labels:
Acetylcholinesterase = Acetylcholinesterase (Homo sapiens, UniProt P22303); assay: Inhibition of human recombinant AChE using acetylthiocholine iodide as substrate preincubated for 20 mins prior to substrate addition by Ellman's method
In short: (§1)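 Ellman method with acetylthiocholine iodide (AChE) or butyrylthiocholine iodide (BuChE) as substrate. Enzyme and inhibitor preincubated 20 min at 37 °C before substrate addition. Blanks without enzyme corrected for non-enzymatic hydrolysis. Five inhibitor concentrations giving 20-80% inhibition. IC50 from linear regression of % inhibition vs log final concentration. Mean of two or three independent measurements, each in triplicate.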

[1] = Inhibition of amyloid beta (25 to 35) fibril formation at 10 uM incubated up to 6 hrs by UV-Vis spectrophotometric analysis
In short: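 Aβ25-35 at 100 μM final, in 10 mM phosphate buffer pH 7.2, sonicated 1 min on addition. Compound added in MeOH at 10 μM final, with curcumin reference alongside. Polymerization followed by UV-vis at 190-380 nm over 0-6 h. Spectra of compound alone were subtracted. At least three independent runs.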

Cholinesterase = Cholinesterase (Homo sapiens, UniProt P06276); assay: Inhibition of human serum BuChE using butyrylthiocholine iodide as substrate preincubated for 20 mins prior to substrate addition by Ellman's method; in short: as §1
Cannabinoid receptor 2 [2] = biological target: T1, Cannabinoid receptor 2 (Homo sapiens, UniProt P34972); assay: Displacement of [3H]CP-55940 from human recombinant CB2 receptor expressed in HEK293 cells after 90 mins; type: cell-based
In short: (§2)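 Membranes from HEK-293 cells stably expressing human recombinant CB1 (Bmax 2.5 pmol/mg) or CB2 (Bmax 4.7 pmol/mg). Incubated with [3H]-CP-55,940 (CB1 0.14 nM, Kd 0.18 nM; CB2 0.084 nM, Kd 0.31 nM) and increasing compound concentrations for 90 min at 30 °C. Non-specific binding defined with 10 […] 55212-2. IC50 by non-linear regression, converted to Ki by Cheng-Prusoff. Means of at least n = 3.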

Cannabinoid receptor 1 [3] = biological target: T2, Cannabinoid receptor 1 (Homo sapiens, UniProt P21554); assay: Displacement of [3H]CP-55940 from human recombinant CB1 receptor expressed in HEK293 cells after 90 mins; type: cell-based; in short: as §2
Cannabinoid receptor 2 [4] = biological target: T1, Cannabinoid receptor 2; assay: Displacement of [3H]CP-55940 from human recombinant CB2 receptor expressed in HEK293 cells at 10 uM after 90 mins; type: cell-based
Cannabinoid receptor 1 [5] = biological target: T2, Cannabinoid receptor 1; assay: Displacement of [3H]CP-55940 from human recombinant CB1 receptor expressed in HEK293 cells at 10 uM after 90 mins; type: cell-based
In short: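 Membranes from HEK-293 cells stably expressing human recombinant CB1 or CB2 were incubated with [³H]-CP-55,940 (0.14 nM for CB1; 0.084 nM for CB2) plus test compound for 90 min at 30 °C. Non-specific binding was defined with WIN 55212-2. Percent displacement of bound radioligand at the maximum tested concentration is reported. At least n = 3 experiments.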

Acetylcholinesterase, sequence (P22303 whole entry): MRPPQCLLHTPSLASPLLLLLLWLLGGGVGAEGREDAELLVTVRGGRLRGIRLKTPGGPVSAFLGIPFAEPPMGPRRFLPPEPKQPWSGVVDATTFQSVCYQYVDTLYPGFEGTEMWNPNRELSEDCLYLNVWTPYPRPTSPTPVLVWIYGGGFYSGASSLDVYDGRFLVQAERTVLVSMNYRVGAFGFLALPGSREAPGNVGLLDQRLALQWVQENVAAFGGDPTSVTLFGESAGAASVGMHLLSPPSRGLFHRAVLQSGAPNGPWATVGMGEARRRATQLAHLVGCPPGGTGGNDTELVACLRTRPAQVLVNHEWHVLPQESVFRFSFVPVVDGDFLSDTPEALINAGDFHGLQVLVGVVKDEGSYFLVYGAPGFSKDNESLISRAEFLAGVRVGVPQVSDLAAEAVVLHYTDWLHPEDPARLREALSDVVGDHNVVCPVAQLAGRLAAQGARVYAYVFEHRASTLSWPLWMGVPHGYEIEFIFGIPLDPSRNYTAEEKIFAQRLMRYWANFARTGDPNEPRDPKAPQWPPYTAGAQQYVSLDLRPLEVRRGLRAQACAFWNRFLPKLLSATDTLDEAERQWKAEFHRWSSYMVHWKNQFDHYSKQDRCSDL
T1 sequence (P34972 whole entry): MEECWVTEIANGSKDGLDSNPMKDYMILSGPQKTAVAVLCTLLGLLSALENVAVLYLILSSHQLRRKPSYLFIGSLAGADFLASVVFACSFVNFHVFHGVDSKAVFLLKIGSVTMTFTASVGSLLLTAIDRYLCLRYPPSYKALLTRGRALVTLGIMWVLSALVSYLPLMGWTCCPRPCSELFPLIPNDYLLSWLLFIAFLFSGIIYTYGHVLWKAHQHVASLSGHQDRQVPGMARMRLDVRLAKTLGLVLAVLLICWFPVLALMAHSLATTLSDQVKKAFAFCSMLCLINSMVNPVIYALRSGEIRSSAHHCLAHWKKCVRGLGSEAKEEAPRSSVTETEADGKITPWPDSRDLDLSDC
T2 sequence (P21554 whole entry): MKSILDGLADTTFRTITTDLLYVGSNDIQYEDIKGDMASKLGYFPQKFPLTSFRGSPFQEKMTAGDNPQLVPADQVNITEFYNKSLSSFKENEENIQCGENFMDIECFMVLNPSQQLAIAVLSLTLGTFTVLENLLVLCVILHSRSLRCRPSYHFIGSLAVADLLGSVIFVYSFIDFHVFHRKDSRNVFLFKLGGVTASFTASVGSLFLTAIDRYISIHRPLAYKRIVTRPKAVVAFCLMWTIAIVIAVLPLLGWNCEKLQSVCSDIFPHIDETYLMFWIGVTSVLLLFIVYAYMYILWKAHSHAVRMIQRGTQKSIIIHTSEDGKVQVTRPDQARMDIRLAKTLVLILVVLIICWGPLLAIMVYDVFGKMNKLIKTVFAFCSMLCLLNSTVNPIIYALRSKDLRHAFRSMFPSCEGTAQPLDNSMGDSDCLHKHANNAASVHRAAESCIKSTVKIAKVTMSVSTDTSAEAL
Cholinesterase, sequence (P06276 whole entry): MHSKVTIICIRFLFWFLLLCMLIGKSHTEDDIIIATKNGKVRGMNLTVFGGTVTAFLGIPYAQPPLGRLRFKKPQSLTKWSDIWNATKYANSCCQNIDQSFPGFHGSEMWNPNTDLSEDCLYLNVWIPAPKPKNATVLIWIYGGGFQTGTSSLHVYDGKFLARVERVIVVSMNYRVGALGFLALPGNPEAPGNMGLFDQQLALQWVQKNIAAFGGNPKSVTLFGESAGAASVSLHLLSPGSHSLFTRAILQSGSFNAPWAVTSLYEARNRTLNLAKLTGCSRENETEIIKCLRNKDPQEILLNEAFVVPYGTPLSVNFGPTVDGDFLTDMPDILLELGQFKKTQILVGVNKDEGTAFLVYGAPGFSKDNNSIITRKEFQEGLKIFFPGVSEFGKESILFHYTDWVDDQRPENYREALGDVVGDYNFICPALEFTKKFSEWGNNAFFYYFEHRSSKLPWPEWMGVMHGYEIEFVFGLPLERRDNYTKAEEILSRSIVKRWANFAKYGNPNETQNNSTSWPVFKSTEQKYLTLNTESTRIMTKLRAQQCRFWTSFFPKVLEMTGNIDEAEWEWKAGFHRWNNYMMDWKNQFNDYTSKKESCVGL

Compound | IC50 (Acetylcholinesterase) | inhibition [1] | IC50 (Cholinesterase) [µM] | Activity (Cannabinoid receptor 2 [2]) | Activity (Cannabinoid receptor 1 [3]) | Activity (Cannabinoid receptor 2 [4]) [%] | EC50 (Cannabinoid receptor 2 [2]) [µM] | Ki (Cannabinoid receptor 2 [2]) [µM] | IC50 (Acetylcholinesterase; read-out: IC50) [µM] | EC50 (Cannabinoid receptor 1 [3]) [µM] | Ki (Cannabinoid receptor 1 [3]) [µM] | Activity (Cannabinoid receptor 1 [5]) [%]
CN(CCCCCCCCOc1ccc(-c2cc3ccccc3o2)cc1)Cc1ccccc1 | Not Active | Active | 7.47 |  |  |  |  |  |  |  |  | 
COc1ccccc1C(=O)c1c(-c2cccc(OCCCCCCCN(C)Cc3ccccc3)c2)oc2ccccc12 | Not Active |  | 1.97 | inactive | inactive |  |  |  |  |  |  | 
CCN(CC)CCOc1cccc(C(=O)c2c(-c3ccc(OCCCCCCCN(C)Cc4ccccc4)cc3)oc3ccccc23)c1 |  | Active | 1.81 |  |  | 77.9 | 2.71 | 0.69 | 37.1 | 6.38 | 2.57 | 76.5
CN(CCCCCCCOc1ccc(-c2oc3ccccc3c2C(=O)c2ccc3ccccc3c2)cc1)Cc1ccccc1 | Not Active |  | 89.1 |  |  | 6.87 | > 10 | > 10 |  | > 10 | > 10 | 35.1
COc1cccc(C(=O)c2c(-c3cccc(OCCCCCCCN(C)Cc4ccccc4)c3)oc3ccccc23)c1OC | Not Active |  | 3.01 | inactive | inactive |  |  |  |  |  |  | 
CN(CCCCCCCOc1ccc(-c2oc3ccccc3c2C(=O)c2ccc(OCCN3CCOCC3)cc2)cc1)Cc1ccccc1 |  | Active | 21 |  |  | 70.6 | 2.27 | 0.58 | 39 | 1.37 | 0.55 | 83.1
CCN(CC)Cc1cccc(C(=O)c2c(-c3ccc(OCCCCCCCN(C)Cc4ccccc4)cc3)oc3ccccc23)c1 |  | Active | 3.18 |  |  | 47.3 | > 10 | > 10 | 53 | > 10 | > 10 | 29.8
COc1ccc(C(=O)c2c(-c3cccc(OCCCCCCCN(C)Cc4ccccc4)c3)oc3ccccc23)cc1OC | Not Active |  | 2.51 | inactive | inactive |  |  |  |  |  |  | 
CN(CCCCCCCOc1ccc(-c2cc3ccccc3o2)cc1)Cc1ccccc1 |  |  |  |  |  | 21.8 | > 10 | > 10 |  | 6.95 | 2.8 | 57.8
COc1cccc(C(=O)c2c(-c3cccc(OCCCCCCCN(C)Cc4ccccc4)c3)oc3ccccc23)c1 | Not Active |  | 1.37 | inactive | inactive |  |  |  |  |  |  | 
CN(CCCCCCCOc1ccc(-c2oc3ccccc3c2C(=O)c2cccc3ccccc23)cc1)Cc1ccccc1 |  | 48% | 60.1 |  |  | 8.9 | > 10 | > 10 | 101 | > 10 | > 10 | 13.8
Cc1ccc(C(=O)c2c(-c3cccc(OCCCCCCCN(C)Cc4ccccc4)c3)oc3ccccc23)cc1 | Not Active |  | 43.9 | inactive | inactive |  |  |  |  |  |  | 
CN(CCCOc1ccc(-c2cc3ccccc3o2)cc1)Cc1ccccc1 | Not Active | Active | 136 |  |  |  |  |  |  |  |  | 
CCN(CC)CCOc1ccc(C(=O)c2c(-c3ccc(OCCCCCCCN(C)Cc4ccccc4)cc3)oc3ccccc23)cc1 |  | Active | 23 |  |  | 92 | 4.65 | 1.18 | 78 | > 10 | > 10 | 35.2
CN(CCCCCOc1ccc(-c2cc3ccccc3o2)cc1)Cc1ccccc1 |  | Active | 6.6 |  |  |  |  |  | 215 |  |  | 
COc1cc(OC)cc(C(=O)c2c(-c3cccc(OCCCCCCCN(C)Cc4ccccc4)c3)oc3ccccc23)c1 | Not Active |  | 0.048 | inactive | inactive |  |  |  |  |  |  | 
